Assay results: article PMC10454840 (Drug Design, Development and Therapy, 2023)

Experiments:
E. granulosus s.s. PSCs = experiment: In vitro drug treatment of PSCs, viability by 1% eosin staining; assay type: cell-based, Echinococcus granulosus sensu stricto; conditions: Echinococcus granulosus, 48 h, read-out: viability of PSCs
How it was run: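 Protoscoleces came from sheep cysts. They were washed in PBS, digested with 1% pepsin for 30 min and cultured in RPMI 1640 with 10% FBS and penicillin/streptomycin at 37 °C, 5% CO2 for 3 days, with viability above 98%. Wells held 200 PSCs. Compounds came from 20 mM DMSO stocks, at 40 μM final for screening, then 40–240 μM. The control was 1% DMSO. After 48 h, 1% eosin marked dead PSCs red. Three independent experiments, mean ± S.D.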

[1] = system: cysts from E. granulosus s.s.-infected mice; experiment: TEM observation of cysts from treated infected mice; assay type: in vivo, Kunming mice; conditions: 50 mg/kg, oral, 28 days
How it was run: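 Female Kunming mice, 8 weeks old, were infected intraperitoneally with 50 in vitro-derived microcysts. Infection was confirmed by B-mode ultrasound at 6 months, and mice were randomised into groups of 6. Test compound was given in 0.5% CMC-Na by daily oral gavage (0.1 mL/10 g) for 28 days against a vehicle control. Peritoneal cysts were isolated, and randomly selected cysts were examined by TEM.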

[2] = system: E. granulosus s.s.-infected mice; experiment: Drug treatment of E. granulosus s.s.-infected mice, cyst weight; assay type: in vivo, Kunming mice; conditions: 50 mg/kg/day oral, 28 days
PC12 cells [3] = experiment: MTT cytotoxicity assay in PC12 cells; assay type: cell-based; conditions: 200 μM, 48 h
How it was run: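 PC12 cells in log phase were grown in RPMI 1640 with 10% horse serum, 5% FBS and penicillin/streptomycin, then seeded at 1×10^4 per well and settled for 12 h at 37 °C, 5% CO2. Compounds were added at 6.25–200 μM final, in triplicate, with a DMSO control, for 48 h. Serum-free medium plus MTT followed for 4 h, then formazan lysate and absorbance at 570 nm. Inhibition = [1−(ODtreated−ODblank)/(ODcontrol−ODblank)]×100%.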

PC12 cells [4] = experiment: Hoechst 33342 staining assay of PC12 cell apoptosis; assay type: cell-based; conditions: 200 μM, 48 h
How it was run: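 PC12 cells seeded at 1×10^5/well in 6-well plates and grown at 37 °C, 5% CO2 to 70–80% confluence. Test compound at 200 μM for 48 h, with a DMSO control group. Medium removed, Hoechst staining solution added for 30 min at 37 °C, cells washed three times with PBS, and nuclear morphology viewed by inverted fluorescence microscopy.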

[5] = Acute toxicity study in mice; conditions: both, Kunming, mouse, in vivo, po, single oral dose

Row | Structure (SMILES) | viability at 40 µM (E. granulosus s.s. PSCs) [%] | cyst ultrastructure (TEM) [1] | cyst weight [2] [g] | PC12 cell viability inhibition (PC12 cells [3]) [%] | PC12 cell nuclei / morphology (apoptosis) (PC12 cells [4]) | LD50 at 14 days [5] [mg/kg]
1 | CCCSc1ccc2nc(NC(=O)OC)[nH]c2c1 [ABZ, Albendazole] | 94.8 ± 5 | fewer microtriches and an unclear germinal layer structure but clear nuclei | – | – | – | –
2 | COc1ccc2c(c1)[nH]c1c(C)nccc12 [HM, 7-methoxy-1-methyl-9H-pyrido[3,4-b] indole] | 94.7 ± 4.52 | fewer microtriches and an unclear germinal layer structure but clear nuclei | 6.53 ± 1.56 | 87.02 ± 5.65 | reduced number of cells with varying morphological sizes and significantly denser granules or bright blue fluorescence | 447
